Measurements: ChEMBL document CHEMBL1142554, “Lyngbyastatin 2 and norlyngbyastatin 2, analogues of dolastatin G and nordolastatin G from the marine cyanobacterium Lyngbya majuscula” (J Nat Prod, 1999)
In brackets after ≈: the same amount, converted by molar mass. Activity calls are given as the source filed them. No cut-off for these calls is given here. Starred links: 1 amine or outer side, 2 acyl side, 3 side chain; linkers in the order of their positions; H or OH if unused. Positions of bridges follow the written chain, without caps; N, C: chain ends. Non-standard residues stand in square brackets, D forms with d. Residues, ends and D or L forms follow the SMILES beside them. X1 = CC[C@H](CCC[C@@H](O)[C@@H](C)C(=O)O[C@H](C)[C@@H](C)C/C=C(C)/C(=C\C(=O)[*:1])OC)O[*:2]; X2 = CC[C@H](CCC[C@@H](O)[C@@H](C)C(=O)O[C@H](C)[C@@H](C)C/C=C(\C)C(=O)CC(=O)[*:1])O[*:2]; NMeI = CC[C@H](C)[C@H](NC)C(=O)O; NMeV = CN[C@H](C(=O)O)C(C)C; NMeS = CN[C@@H](CO)C(=O)O

Experiments:
KB = assay: Cytotoxicity against human KB cells; format: functional, cell-based
[1] = target: T1, DNA topoisomerase 1 (Homo sapiens) (UniProt P11387); assay: Inhibition of topoisomerase 1
T1 sequence (whole entry): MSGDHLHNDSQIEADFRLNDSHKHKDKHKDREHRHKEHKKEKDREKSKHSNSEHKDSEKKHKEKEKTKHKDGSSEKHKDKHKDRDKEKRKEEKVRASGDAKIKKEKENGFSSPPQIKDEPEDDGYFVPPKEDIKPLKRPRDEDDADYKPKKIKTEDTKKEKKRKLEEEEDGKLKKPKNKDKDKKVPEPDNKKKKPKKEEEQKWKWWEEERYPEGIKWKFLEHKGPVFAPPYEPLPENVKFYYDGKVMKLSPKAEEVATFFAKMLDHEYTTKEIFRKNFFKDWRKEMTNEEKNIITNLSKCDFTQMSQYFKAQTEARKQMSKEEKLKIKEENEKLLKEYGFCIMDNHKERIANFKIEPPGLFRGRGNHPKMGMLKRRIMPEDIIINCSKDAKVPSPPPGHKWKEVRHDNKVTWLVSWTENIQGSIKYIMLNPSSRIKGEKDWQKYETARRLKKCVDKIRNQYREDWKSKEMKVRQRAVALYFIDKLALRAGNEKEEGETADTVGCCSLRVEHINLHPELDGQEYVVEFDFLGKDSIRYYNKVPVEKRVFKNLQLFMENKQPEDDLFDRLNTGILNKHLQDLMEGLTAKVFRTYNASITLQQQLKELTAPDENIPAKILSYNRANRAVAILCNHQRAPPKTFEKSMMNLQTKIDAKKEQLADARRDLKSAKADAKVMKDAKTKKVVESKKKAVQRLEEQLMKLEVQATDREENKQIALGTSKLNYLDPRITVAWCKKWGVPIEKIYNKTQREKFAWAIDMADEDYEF

MC-38 = assay: Cytotoxicity against mouse C38 cells at 1.8 mg/kg by in vivo assay; format: functional, organism-based; parameters: dose 1.8 mg/kg
Method in brief: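 In vivo mouse model bearing the murine colon adenocarcinoma C38, with compound dosed at 1.8 mg/kg or lower.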

LoVo = assay: Cytotoxicity against human LoVo cells; format: functional, cell-based
[2] = Inhibition of microfilament assembly
Mus musculus = species: Mus musculus; assay: Toxicity in mouse; format: organism-based; details: in vivo
[3] = Inhibition of microtubule assembly

SMILES | IC50 (KB) | Activity [1] | Activity (MC-38) | IC50 (LoVo) | Activity [2] | LD100 (Mus musculus) | Activity [3]
CC[C@@H]1CCC[C@@H](O)[C@@H](C)C(=O)O[C@H](C)[C@@H](C)C/C=C(C)/C(OC)=C\C(=O)N(C)[C@@H]([C@@H](C)CC)C(=O)N(C)[C@@H](C(C)C)C(=O)N(C)[C@@H](COC)C(=O)N2CCC[C@H]2C(=O)N(C)[C@@H](C(C)C)C(=O)N2CCC[C@H]2C(=O)O1 [LYNGBYASTATIN 2] ([NMeI][NMeV][NMeS](Me)P[NMeV]P; linker N-C via X1) | 0.02 µg/mL (≈ 0.0189 µM) | inactive | inactive | 0.014 µg/mL (≈ 0.0132 µM) | inactive | 3 mg/kg | inactive
CC[C@@H]1CCC[C@@H](O)[C@@H](C)C(=O)O[C@H](C)[C@@H](C)C/C=C(\C)C(=O)CC(=O)N(C)[C@@H]([C@@H](C)CC)C(=O)N(C)[C@@H](C(C)C)C(=O)N(C)[C@@H](COC)C(=O)N2CCC[C@H]2C(=O)N(C)[C@@H](C(C)C)C(=O)N2CCC[C@H]2C(=O)O1 [NORLYNGBYASTATIN 2] ([NMeI][NMeV][NMeS](Me)P[NMeV]P; linker N-C via X2) | 0.93 µg/mL (≈ 0.89 µM) | inactive | – | 0.475 µg/mL (≈ 0.454 µM) | inactive | – | inactive
